We go through three molecules from ChEMBL document CHEMBL2203235, “Optimization of a natural product-based class of γ-secretase modulators” (J Med Chem, 2012).

Broadly, the IC50 is the concentration that inhibits the measured activity by half. In general, Kp refers to the ratio of the level in a tissue or fluid to that in plasma or blood. As usually defined, the Cmax is the peak of the concentration-time curve. Usually clearance stands for the volume of plasma or blood freed of the substance per unit of time. One may read the half-life as the time in which the quantity being followed falls by half. What is called bioavailability is dose-corrected exposure relative to a reference, in per cent. One may read the Vd as a proportionality between amount in the body and measured concentration, not a real space. As usually defined, the inhibition is the drop in the measured response relative to a control, in per cent.

Data set [1] is described as follows: Modulation of gamma secretase in CHO-2B7 cells assessed as reduction in amyloid beta 42 level after 5 hrs by MSD ELISA. Format: cell-based. The settings on record: Cricetulus griseus, CHO-2B7, 5 h. On the technique in general: ELISA stands for enzyme-linked immunosorbent assay.
For data set [2], the system named is CHO-2B7. As to the kind of experiment: Modulation of gamma secretase in CHO-2B7 cells assessed as reduction in amyloid beta 40 level at 20 mM after 5 hrs by MSD ELISA. Also noted: scale not given: the % may be the effect or the level left. The settings on record: Cricetulus griseus. Format: cell-based.
For data set [3], the system named is Liver microsomes. Briefly: Metabolic stability in human liver microsomes at 1 uM after 60 mins by LC/MS/MS analysis. The following applies: 1 h.
Data set [4] in a line: Plasma concentration in CD1 mouse at 100 mg/kg, ip at 6 hrs. Type of data set: ADME, organism-based. Set-up: dose 100 mg/kg, route intraperitoneal. The procedure, abridged:
(§1)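 CD-1 mice received a single IP or PO dose (n = 12 per group) and were sampled at 6 h. Plasma and brain drug concentrations were measured in μM. Aβ42, Aβ40 and Aβ38 in brain homogenate are expressed as percent lowering versus vehicle. Statistical significance was assessed against vehicle.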

Data set [5] can be described thus: Ratio of drug uptake in brain to plasma in CD1 mouse at 1 mg/kg, iv at 6 hrs. The following applies: brain and plasma.
The nature of data set [6]: Modulation of gamma secretase in CHO-2B7 cells assessed as reduction in amyloid beta 38 level after 5 hrs by MSD ELISA. Type of data set: cell-based. The following applies: Cricetulus griseus, CHO-2B7, 5 h.
A short description of data set [7]: Drug uptake in CD1 mouse brain at 100 mg/kg, ip at 6 hrs. Format: ADME, organism-based. Set-up: dose 100 mg/kg, route intraperitoneal. The following applies: read-out: Drug uptake. The procedure, abridged: as §1
The nature of data set [8]: Modulation of gamma secretase in CHO-2B7 cells assessed as reduction in amyloid beta 40 level after 5 hrs by MSD ELISA. Type of data set: cell-based. The following applies: Cricetulus griseus, CHO-2B7, 5 h.
A short description of data set [9]: Plasma concentration in CD1 mouse at 30 mg/kg, ip at 6 hrs. Type of data set: ADME, organism-based. Set-up: dose 30 mg/kg, route intraperitoneal. The procedure, abridged: as §1
Data set [10] is described as follows: Ratio of drug uptake in brain to plasma in CD1 mouse at 30 mg/kg, po at 6 hrs. The settings on record: brain and plasma.
The test system of data set [11] is CHO. As to the kind of experiment: Modulation of gamma secretase in CHO cells expressing human APP assessed as reduction amyloid beta (1 to 38) level at 3 uM after 6 hrs by LC/MS/MS analysis relative to control. Also noted: scale not given: the % may be the effect or the level left. Type of data set: cell-based. The settings on record: Cricetulus griseus. The procedure, abridged:
(§2)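 Cells were treated at 3 μM or 2 μM. Secreted Aβ peptides (Aβ37, 38, 39, 40, 42) were quantified by immunoprecipitation followed by LC/MS/MS. Changes are expressed relative to vehicle-treated cells.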

Data set [12] has as its system Mus musculus. As to the kind of experiment: Antialzheimer activity in CD1 mouse assessed as reduction in amyloid beta 42 level at 30 mg/kg, ip at 6 hrs relative to vehicle-treated control. Type of data set: functional. Set-up: scale not given: the % may be the effect or the level left. The settings on record: route intraperitoneal. The procedure, abridged:
as §1

Data set [13] is described as follows: Inhibition of gamma secretase in CHO-2B7 cells assessed as reduction in total amyloid beta level after 5 hrs by MSD ELISA. Format: cell-based. The settings on record: Cricetulus griseus, CHO-2B7, 5 h.
Data set [14] can be described thus: in vivo. The settings on record: CD1, mouse, po, 30 mg/kg.
Data set [15] concerns Mus musculus. Briefly: Antialzheimer activity in CD1 mouse assessed as reduction in amyloid beta 40 level at 30 mg/kg, ip at 6 hrs relative to vehicle-treated control. Type of data set: functional. Set-up: scale not given: the % may be the effect or the level left. The following applies: route intraperitoneal. The procedure, abridged: as §1
A short description of data set [16]: Drug uptake in CD1 mouse brain at 1 mg/kg, iv at 6 hrs.
A short description of data set [17]: Clearance in CD1 mouse at 1 mg/kg, iv. The following applies: in vivo.
A short description of data set [18]: Half life in CD1 mouse at 1 mg/kg, iv. The settings on record: in vivo.
The nature of data set [19]: Plasma concentration in CD1 mouse at 1 mg/kg, iv at 6 hrs.
Data set [20] relates to CHO. Briefly: Modulation of gamma secretase in CHO cells expressing human APP assessed as increase in amyloid beta (1 to 39) level at 3 uM after 6 hrs by LC/MS/MS analysis relative to control. Type of data set: cell-based. The following applies: Cricetulus griseus. The procedure, abridged:
as §2

Data set [21] relates to CHO. As to the kind of experiment: Modulation of gamma secretase in CHO cells expressing human APP assessed as amyloid beta (1 to 42) level at 3 uM after 6 hrs by LC/MS/MS analysis (reference value: 0.6 ng). Type of data set: cell-based. The following applies: Cricetulus griseus. The procedure, abridged: as §2
In data set [22] the test system is Mus musculus. Briefly: Antialzheimer activity in CD1 mouse assessed as reduction in amyloid beta 38 level at 30 mg/kg, ip at 6 hrs relative to vehicle-treated control. Format: functional. Set-up: scale not given: the % may be the effect or the level left. The following applies: route intraperitoneal. The procedure, abridged: as §1
The subject of data set [23] is CHO. Briefly: Modulation of gamma secretase in CHO cells expressing human APP assessed as increase in amyloid beta (1 to 37) level at 3 uM after 6 hrs by LC/MS/MS analysis relative to control. Format: cell-based. The following applies: Cricetulus griseus. The procedure, abridged: as §2
In data set [24] the test system is CHO. As to the kind of experiment: Modulation of gamma secretase in CHO cells expressing human APP assessed as amyloid beta (1 to 40) level at 3 uM after 6 hrs by LC/MS/MS analysis (reference value: 10.2 ng). Format: cell-based. The settings on record: Cricetulus griseus. The procedure, abridged:
as §2

Data set [25] is described as follows: Drug uptake in CD1 mouse brain at 30 mg/kg, ip at 6 hrs. Format: ADME, organism-based. Set-up: dose 30 mg/kg, route intraperitoneal. The following applies: read-out: Drug uptake. The procedure, abridged:
as §1

In data set [26] the test system is Mus musculus. Briefly: Antialzheimer activity in CD1 mouse assessed as reduction in amyloid beta 40 level at 100 mg/kg, ip at 6 hrs relative to vehicle-treated control. Format: functional. Also noted: scale not given: the % may be the effect or the level left. The settings on record: route intraperitoneal. The procedure, abridged:
as §1

Data set [27] is described as follows: in vivo. The following applies: CD1, mouse, po, 30 mg/kg. This is another data set of the same source.
Data set [28] concerns Mus musculus. Briefly: Antialzheimer activity in CD1 mouse assessed as reduction in amyloid beta 42 level at 100 mg/kg, ip at 6 hrs relative to vehicle-treated control. The following applies: route intraperitoneal. Format: functional. Set-up: scale not given: the % may be the effect or the level left. The procedure, abridged: as §1
Data set [29] is described as follows: Volume of distribution in CD1 mouse at 1 mg/kg, iv. The settings on record: in vivo.
Data set [30] deals with SUP-T1. Briefly: Inhibition of notch-mediated NICD release in human SUP-T1 cells at 4 uM after 18 hrs by immunoblotting assay. Format: cell-based. A general note: Immunoblotting shows a protein as a band on a membrane.
For data set [31], the system named is Mus musculus. Briefly: Antialzheimer activity in CD1 mouse assessed as reduction in amyloid beta 38 level at 100 mg/kg, ip at 6 hrs relative to vehicle-treated control. Type of data set: functional. Also noted: scale not given: the % may be the effect or the level left. The following applies: route intraperitoneal. The procedure, abridged: as §1
Data set [32] has as its system CHO-2B7. As to the kind of experiment: Modulation of gamma secretase in CHO-2B7 cells assessed as reduction in amyloid beta 42 level at 4 uM after 5 hrs by MSD ELISA. Type of data set: cell-based. Set-up: scale not given: the % may be the effect or the level left. The settings on record: Cricetulus griseus.

On to `CCO[C@@H]([C@H]1C[C@@H](C)[C@H]2[C@H](O1)[C@H](O)[C@@]1(C)[C@@H]3CC[C@H]4C(C)(C)[C@@H](O[C@H]5CN(CC(F)(F)F)CCO5)CC[C@@]45C[C@@]35CC[C@]21C)C(C)(C)O`, for which the IC50 in data set [1] turned out to be 2300 nM. Moreover, in [2], the Activity stood at 44%. Besides, the Stability entry in data set [3] is “Stable”.
On to `CCO[C@@H]([C@H]1C[C@@H](C)[C@H]2[C@H](O1)[C@H](O)[C@@]1(C)[C@@H]3CC[C@H]4C(C)(C)[C@@H](O[C@H]5CN(CCOC)CCO5)CC[C@@]45C[C@@]35CC[C@]21C)C(C)(C)O`, for which the IC50 is 270 nM in [1], 380 nM in data set [6], 9900 nM in [8] and 12000 nM in data set [13]. Also, the concentration at 6 h was determined as 12000 nM in [4]; 23000 nM in [7]; 2200 nM in data set [9]; 9 nM in [16]; 35 nM in data set [19]; 1600 nM in data set [25]. In addition, the figures for the Kp at 6 h in [5] and in [10] were 0.26 and 0.4, respectively. In addition, the Activity was 58% in data set [11]; 7% in data set [12]; 8% in data set [15]; 310% in data set [20]; “Below limit of detection” in data set [21]; 4% in [22]. Further, the Activity in data set [23] amounted to 50%; in data set [24], 6.2 ng; in data set [26], 30%; in data set [28] it was 46%; in data set [31], 31%. Further, the peak level in data set [14] (Cmax) was 3600 nM. The clearance in data set [17] is 4.83 mL/min/kg. In data set [18], this molecule gave a half-life of 2.5 h. For the same molecule, the Stability entry in data set [3] was “Stable”. The molecule also gave a bioavailability in data set [27] of 19%. The same molecule came in with a distribution volume (Vd) in [29] of 0.42 L/kg. The molecule further yielded an inhibition in data set [30] of 0%.
Take `C[C@@H]1C[C@H]([C@H](O)C(C)(C)O)O[C@H]2[C@H]1[C@@]1(C)CC[C@@]34C[C@@]35CC[C@H](O[C@H]3CN(C(=O)CC6CC6)CCO3)C(C)(C)[C@@H]5CC[C@H]4[C@]1(C)[C@H]2O`: the IC50 in data set [1] came to 70 nM. Further, the Activity in [32] worked out at 40%.
